What was measured:
Type in all cases: in vivo, human
[1] = Study 1003 MRD cohorts plasma pharmacokinetics; conditions: for AUC0–24, mean (CV%) / AUC0–∞, mean (CV%) / C max, mean (CV%) / t max, median (range) / t ½z, mean (CV%): plasma
[2] = Study 1001 single-dose urine pharmacokinetics; conditions: for Aet, mean (CV%) / CLR, mean (CV%) / fe,t, mean (CV%): urine, Study 1001
[3] = Study 1003 SRD cohort plasma pharmacokinetics; conditions: fasted
How it was run: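 Healthy women received a single oral 120 mg dose, then 160 mg after a washout of at least 14 days (placebo-controlled). Plasma was sampled pre-dose and at 0.25–72 h. Free base was measured by validated UPLC–MS/MS after protein precipitation (calibration 0.5–1000 ng mL−1). Noncompartmental parameters used actual sampling times, with values below LLOQ set to zero.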

[4] = Study 1001 single-rising-dose plasma pharmacokinetics; conditions: for AUC0–24, mean (CV%) / AUC0–∞, mean (CV%) / t max, median (range) / t ½z, mean (CV%): plasma, Study 1001
[5] = 20 mg q.d., non‐Japanese, Day 1
[6] = 20 mg q.d., non‐Japanese, Day 10
[7] = 60 mg q.d., non‐Japanese, Day 1
[8] = 60 mg q.d., non‐Japanese, Day 10
[9] = 160 mg q.d., non‐Japanese, Day 1
[10] = 160 mg q.d., non‐Japanese, Day 10

Cl.O=C(NC1CCOCC1)c1csc([C@@H]2C[C@H]2NCC2CC2)c1 [TAK‐418]
PK linearity point estimate, Day 10 AUC0–24 compared with Day 1 AUC0–∞ ([1]; 20 mg q.d.): 1.29
AUC0–24, Japanese vs non‐Japanese participants ([1]; 20 mg, Day 1): 1.21 fold
AUC0–24, Japanese compared with non‐Japanese participants ([1]; 20 mg, Day 10 steady state): approximately the same
PK linearity point estimate, Day 10 AUC0–24 compared with Day 1 AUC0–∞ ([1]; 60 mg q.d.): 1.13
PK linearity point estimate, Day 10 AUC0–24 compared with Day 1 AUC0–∞ ([1]; 160 mg q.d.): 1.06
mean terminal disposition phase half‐life (t ½z) at steady state ([1]; 20–160 mg q.d.): 4.35 to 5.36 h
median t max at steady state ([1]; Day 10, 20–160 mg q.d.): 1.00 to 1.26 h
AUC0–24, mean (CV%) ([1]; 20 mg q.d., Japanese, Day 1): 610.3 (14.4) h*ng mL^−1
AUC0–∞, mean (CV%) ([1]; 20 mg q.d., Japanese, Day 1): 619.0 (14.8) h*ng mL^−1
C max, mean (CV%) ([1]; 20 mg q.d., Japanese, Day 1): 154.7 (6.0) ng mL^−1
t max, median (range) ([1]; 20 mg q.d., Japanese, Day 1): 1.00 (0.50–1.50) h
AUC0–24, mean (CV%) ([1]; 20 mg q.d., Japanese, Day 10): 677.3 (10.9) h*ng mL^−1
C max, mean (CV%) ([1]; 20 mg q.d., Japanese, Day 10): 171.3 (6.0) ng mL^−1
t max, median (range) ([1]; 20 mg q.d., Japanese, Day 10): 1.00 (1.00–1.50) h
t ½z, mean (CV%) ([1]; 20 mg q.d., Japanese, Day 10): 4.350 (14.4) h
AUC0–24, mean (CV%) [1, 5]: 503.3 (32.9) h*ng mL^−1
AUC0–∞, mean (CV%) [1, 5]: 515.3 (33.4) h*ng mL^−1
C max, mean (CV%) [1, 5]: 85.2 (33.8) ng mL^−1
t max, median (range) [1, 5]: 1.75 (1.00–3.00) h
AUC0–24, mean (CV%) [1, 6]: 668.2 (34.2) h*ng mL^−1
C max, mean (CV%) [1, 6]: 117.8 (30.1) ng mL^−1
t max, median (range) [1, 6]: 1.26 (1.00–2.00) h
t ½z, mean (CV%) [1, 6]: 4.997 (10.1) h
AUC0–24, mean (CV%) [1, 7]: 1445.5 (24.4) h*ng mL^−1
AUC0–∞, mean (CV%) [1, 7]: 1476.7 (25.4) h*ng mL^−1
C max, mean (CV%) [1, 7]: 276.0 (21.6) ng mL^−1
t max, median (range) [1, 7]: 1.50 (1.00–4.00) h
AUC0–24, mean (CV%) [1, 8]: 1660.5 (25.4) h*ng mL^−1
C max, mean (CV%) [1, 8]: 307.2 (17.0) ng mL^−1
t max, median (range) [1, 8]: 1.250 (1.00–3.00) h
t ½z, mean (CV%) [1, 8]: 4.923 (17.8) h
AUC0–24, mean (CV%) [1, 9]: 3747.3 (6.4) h*ng mL^−1
AUC0–∞, mean (CV%) [1, 9]: 3822.0 (5.7) h*ng mL^−1
C max, mean (CV%) [1, 9]: 679.3 (28.8) ng mL^−1
t max, median (range) [1, 9]: 1.50 (1.00–3.00) h
AUC0–24, mean (CV%) [1, 10]: 4058.3 (6.1) h*ng mL^−1
C max, mean (CV%) [1, 10]: 697.7 (14.7) ng mL^−1
t max, median (range) [1, 10]: 1.00 (1.00–1.50) h
t ½z, mean (CV%) [1, 10]: 5.357 (8.7) h
renal clearance ([2]; 20–160 mg dose range, single dose (Tables 3 and 4)): 5.81 to 8.68 L/h
recovered unchanged from urine ([2]; after 20–160 mg dosing, single dose (Tables 3 and 4)): 13.3–19.5%
Aet, mean (CV%) ([2]; single oral dose 30 mg, fasted): 5.708 (13.0) mg
CLR, mean (CV%) ([2]; single oral dose 30 mg, fasted): 8.683 (16.3) L h^−1
fe,t, mean (CV%) ([2]; single oral dose 30 mg, fasted): 19.022 (13.0) %
Aet, mean (CV%) ([2]; single oral dose 40 mg): 5.333 (18.8) mg
CLR, mean (CV%) ([2]; single oral dose 40 mg): 8.173 (38.1) L h^−1
fe,t, mean (CV%) ([2]; single oral dose 40 mg): 13.335 (18.8) %
Aet, mean (CV%) ([2]; single oral dose 60 mg): 11.677 (35.2) mg
CLR, mean (CV%) ([2]; single oral dose 60 mg): 7.242 (13.4) L h^−1
fe,t, mean (CV%) ([2]; single oral dose 60 mg): 19.472 (35.2) %
recovered unchanged from urine ([2]; within 24 hours): Approximately 20%
AUC0–24, mean (CV%) ([3]; single oral dose 120 mg): 3737.2 (19.9) h*ng mL^−1
AUC0–∞, mean (CV%) ([3]; single oral dose 120 mg): 3828.3 (20.6) h*ng mL^−1
C max, mean (CV%) ([3]; single oral dose 120 mg): 727.8 (20.0) ng mL^−1
t max, median (range) ([3]; single oral dose 120 mg): 1.50 (1.00–1.50) h
t ½z, mean (CV%) ([3]; single oral dose 120 mg): 5.188 (9.9) h
AUC0–24, mean (CV%) ([3]; single oral dose 160 mg): 4350.0 (31.0) h*ng mL^−1
AUC0–∞, mean (CV%) ([3]; single oral dose 160 mg): 4466.8 (31.7) h*ng mL^−1
C max, mean (CV%) ([3]; single oral dose 160 mg): 796.3 (36.2) ng mL^−1
t max, median (range) ([3]; single oral dose 160 mg): 1.25 (1.00–2.00) h
t ½z, mean (CV%) ([3]; single oral dose 160 mg): 4.847 (14.1) h
t ½z ([4]; healthy volunteers, across both studies and doses): 3.13 to 5.36 h
AUC0–24, mean (CV%) ([4]; single oral dose 5 mg): 89.3 (41.1) h*ng mL^−1
AUC0–∞, mean (CV%) ([4]; single oral dose 5 mg): 92.2 (43.3) h*ng mL^−1
t max, median (range) ([4]; single oral dose 5 mg): 1.00 (0.98–1.02) h
t ½z, mean (CV%) ([4]; single oral dose 5 mg): 3.133 (14.8) h
AUC0–24, mean (CV%) ([4]; single oral dose 15 mg): 295.8 (21.5) h*ng mL^−1
AUC0–∞, mean (CV%) ([4]; single oral dose 15 mg): 302.2 (21.8) h*ng mL^−1
t max, median (range) ([4]; single oral dose 15 mg): 1.00 (1.00–2.00) h
t ½z, mean (CV%) ([4]; single oral dose 15 mg): 4.375 (9.0) h
AUC0–24, mean (CV%) ([4]; single oral dose 30 mg, fasted): 646.3 (7.9) h*ng mL^−1
AUC0–∞, mean (CV%) ([4]; single oral dose 30 mg, fasted): 661.3 (7.9) h*ng mL^−1
t max, median (range) ([4]; single oral dose 30 mg, fasted): 1.00 (0.50–1.00) h
t ½z, mean (CV%) ([4]; single oral dose 30 mg, fasted): 4.772 (11.0) h
AUC0–24, mean (CV%) ([4]; single oral dose 40 mg): 690.2 (24.0) h*ng mL^−1
AUC0–∞, mean (CV%) ([4]; single oral dose 40 mg): 700.0 (24.5) h*ng mL^−1
t max, median (range) ([4]; single oral dose 40 mg): 1.25 (1.00–1.52) h
t ½z, mean (CV%) ([4]; single oral dose 40 mg): 3.868 (12.7) h
AUC0–24, mean (CV%) ([4]; single oral dose 60 mg): 1553.5 (29.4) h*ng mL^−1
AUC0–∞, mean (CV%) ([4]; single oral dose 60 mg): 1584.3 (29.9) h*ng mL^−1
t max, median (range) ([4]; single oral dose 60 mg): 1.00 (1.00–1.00) h
t ½z, mean (CV%) ([4]; single oral dose 60 mg): 4.220 (14.9) h

From article PMC9290503 (British Journal of Clinical Pharmacology, 2021)
